These results are taken from ChEMBL document CHEMBL4513216, “Probing the Open Global Health Chemical Diversity Library for Multistage-Active Starting Points for Next-Generation Antimalarials” (ACS Infect Dis, 2020).

This data set in a line: Toxicity liver stage against HepG2, at 10uM. It counts as cell-based. On the set-up: test concentration 10 uM, cell line HepG2-A16-CD81EGFP. The conditions noted are these: human, HepG2-A16-CD81EGFP cells; read-out: INHIBITION
In short, it runs like this:
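Uninfected HepG2-A16-CD81EGFP cells, 3 × 10^3 per well, 1536-well, plated on prespotted compound at 10 μM final, parasite-free screening media added to match infected plates; puromycin 10 μM positive, DMSO 0.5% negative; run in parallel with 48 h PbLuc assay at 37 °C, 5% CO2; viability by CellTiter-Glo luminescence, normalized to controls.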
Turning to `CCN(C)S(=O)(=O)N(Cc1cscn1)c1ccccc1`, the cytotoxicity at 10 µM is -3.81%. For the compound `Cc1noc(C)c1CN(C)Cc1csc(-c2ncccn2)n1`, the cytotoxicity at 10 µM came to 16.5%. As to `CC(C)c1nnc(NC(=O)Cc2csc(-c3nnc[nH]3)n2)s1`, the cytotoxicity at 10 µM is -47.2%. As for `Cc1nc(N2CCOCC2)nc2c1CN(C(=O)Cc1ccccn1)CC2`, the cytotoxicity at 10 µM was -7.61%. As to `O=C(NCC1CCN(c2ccncc2)CC1)C(O)c1ccccc1` (stereo not drawn), the cytotoxicity at 10 µM was determined as 8.15%. For `COc1ccccc1C(C)(C)NC(=O)Nc1ccc(F)c(C(N)=O)c1` the value was -145%. Regarding `COc1cccc(CN2C[C@H]3CCNCC[C@H]3S2(=O)=O)c1`, the cytotoxicity at 10 µM is -8.81%.

Turning to `Cc1ccc(CNCC2CCCn3ccnc32)s1` (stereo not drawn), the cytotoxicity at 10 µM was -15.1%.

In the case of `Cc1ccccc1C(C)CC(=O)N1CC[C@H](O)C1` (stereo partly drawn), the cytotoxicity at 10 µM is -49.7%. As to `Cc1cnn(CC(C)NCc2cccnc2)c1` (stereo not drawn), the cytotoxicity at 10 µM is -3.3%.

For `CC(=O)N1CCc2c(nc(N(C)C)nc2N(C)CCO)C1`, the cytotoxicity at 10 µM is -2.48%. As for `COc1ccc(OCCNC(=O)CN(C)Cc2nnc(C)n2C)cc1`, the cytotoxicity at 10 µM was -10.3%. Turning to `Cc1cc(S(=O)(=O)Nc2cccc(I)c2)sc1C(=O)O`, the cytotoxicity at 10 µM was determined as 3.76%. Consider `O=C(NCC(O)(c1cccs1)C1CC1)NC1CCCCC1` (stereo not drawn), for which the cytotoxicity at 10 µM is -2.25%.

Consider `c1nc(N2CCN(Cc3nnnn3C3CC3)CC2)c2sccc2n1`, for which the cytotoxicity at 10 µM worked out at 24.5%. As for `CN(CCC(=O)N1CCCC(Cc2cccnc2)C1)Cc1cccnc1` (stereo not drawn), the cytotoxicity at 10 µM is -9.41%. Take `CO[C@H]1CN(CC2CC2)[C@@H]2CCCO[C@H]12`: the cytotoxicity at 10 µM is -118%.

Regarding `Cn1ccc(C(=O)N2CCC(Cc3cccc4ncccc34)C2)n1` (stereo not drawn), the cytotoxicity at 10 µM is -4.83%. `COCC(=O)NCC1CCC(c2nnc(-c3cccnc3)o2)CC1` (stereo not drawn): the cytotoxicity at 10 µM is -2.74%.

Take `CN(Cc1ccco1)Cc1ccccc1CNC(=O)c1ccc[nH]1`: the cytotoxicity at 10 µM was -4.11%.

As to `Cc1nc(C)n(CC2CCCN(c3ncnc4sccc34)C2)n1` (stereo not drawn), the cytotoxicity at 10 µM is 36.2%.

Regarding `NC(=O)C(NC(=O)CCc1ccc(Cl)s1)c1ccccc1` (stereo not drawn), the cytotoxicity at 10 µM worked out at 1.28%. Take `CCN1C(=O)C(C)(C)c2cc(NC(=O)c3ccn(CC)n3)ccc21`: the cytotoxicity at 10 µM was 9.65%. Regarding `CCOC1CCN(C(=O)Nc2ccc(=O)n(C)c2)CC1`, the cytotoxicity at 10 µM is -10.4%. For `CCN(Cc1noc(C(C)C)n1)Cc1ccc(C#N)cc1F` the value was -2.48%; for `Cc1csc(N2CCN(CC(=O)NCc3ccccn3)CC2C)n1` (stereo not drawn), -4.04%. In the case of `Cc1ccsc1C(=O)NCc1cccnc1N(C)CCc1ccccn1`, the cytotoxicity at 10 µM was -0.678%. In the case of `CCc1cc(N2CCCC(CC)(C(=O)O)C2)nc(N2CCOCC2)n1` (stereo not drawn), the cytotoxicity at 10 µM came to 0.701%.

For `CC(C)(C)c1cn(CC2CCCN(c3cnc4ccccc4n3)C2)nn1` (stereo not drawn), the cytotoxicity at 10 µM was determined as 42.9%. For the compound `COCCn1cc2c(n1)C(CNCc1ccsc1)OCC2` (stereo not drawn), the cytotoxicity at 10 µM came out at 3.89%. `CCc1nc2n(n1)CC(NCc1cnn(Cc3ccccc3)c1)CC2` (stereo not drawn): the cytotoxicity at 10 µM is -10.4%. For the compound `CNS(=O)(=O)CC(=O)NC(C)Cc1ccc(-c2ccccc2)cc1` (stereo not drawn), the cytotoxicity at 10 µM was 7.69%. Take `COc1cccc(-c2noc(C3CCN(CC4CCCCC4)C3)n2)c1` (stereo not drawn): the cytotoxicity at 10 µM was -3.44%. Take `NC(=O)C1CCN(C(=O)Cn2ccc3cc(Br)ccc32)CC1`: the cytotoxicity at 10 µM came to 11.1%. For `CCc1nc(C2CCCN2C(=O)c2ccoc2C)no1` (stereo not drawn), the cytotoxicity at 10 µM was -11.6%. Consider `Cn1cnc2c1C(C(=O)N1CCCO1)N(C(=O)c1ccccc1)CC2` (stereo not drawn), for which the cytotoxicity at 10 µM is -0.234%. With `CCc1csc(C2CCCN(C(=O)c3ccc(OC)nc3)C2)n1` (stereo not drawn), the cytotoxicity at 10 µM was determined as 4.65%. Then `Cn1cnnc1C1CCCN(C(=O)NCCCn2cccn2)C1` (stereo not drawn), with -5.42%. `O=C(NCc1cn2c(n1)CN(CC1CCOCC1)CC2)C1CCC1`: the cytotoxicity at 10 µM is -12.1%. As to `CCCNC(=O)c1ccc(NC(=O)NC(C)c2ccccn2)cc1` (stereo not drawn), the cytotoxicity at 10 µM stood at 9.15%. With `CSCC(CCO)Nc1nc(C(F)F)nc2ccccc12` (stereo not drawn), the cytotoxicity at 10 µM is -5.52%. For the compound `CCn1c(C)nnc1SCCNc1cc(COC)ncn1`, the cytotoxicity at 10 µM turned out to be 6.35%.

For `COCc1nc(C(=O)N2CCCC2c2noc(C)n2)cs1` (stereo not drawn), the cytotoxicity at 10 µM is -12%. In the case of `CS(=O)(=O)NCc1nnc2n1CCN(Cc1cccnc1)C2`, the cytotoxicity at 10 µM is -70.9%. `O=C(c1cscn1)N1CCC2(CC1)CCN(S(=O)(=O)c1ccccc1)C2`: the cytotoxicity at 10 µM stood at 10.5%. Take `COc1cc(Cl)ccc1C(=O)NCc1nncn1C`: the cytotoxicity at 10 µM is -4.35%. With `Cc1cnn(C2CCCN(C(=O)c3ccccc3-n3cnnn3)C2)c1` (stereo not drawn), the cytotoxicity at 10 µM is -6.92%. In the case of `CN(C)CCN1CCN(Cc2ccco2)Cc2cccnc21`, the cytotoxicity at 10 µM was determined as 1.73%.

For the compound `CC(=O)N1[C@H](Cn2cncn2)C[C@@H]2CN(Cc3ccccn3)CC[C@@H]21`, the cytotoxicity at 10 µM was 0.732%. In the case of `CCN1Cc2ccccc2CC2(CCN(CC(=O)O)CC2)C1=O`, the cytotoxicity at 10 µM is -4.87%. On to `CCOCCN1CCC(C(=O)c2cc(F)ccc2F)CC1`, for which the cytotoxicity at 10 µM was -7.33%. Take `O=C(CCc1cscn1)N1CCCC1c1noc(C2CC2)n1` (stereo not drawn): the cytotoxicity at 10 µM was -10.9%.

Consider `COCCOCC(=O)Nc1nc2c(OC)cc(F)cc2s1`, for which the cytotoxicity at 10 µM was -1.29%. Then `COC1COC2(CCN(S(=O)(=O)c3ccc(F)cc3)CC2)C1` (stereo not drawn), with -95.9%; and `Cc1nonc1NC(=O)c1ccc(F)c(COCC2CC2)c1`, with 18.6%; and `Cc1cc(C)nc(N(C)CCn2ccnc2C)n1`, with -5.42%.

`Cc1cc(C)c2cc(C(=O)N3CCNC(=O)C3)[nH]c2c1`: the cytotoxicity at 10 µM is -13.1%. `CN(C)c1nccc(N(C)C2CCOCC2)n1`: the cytotoxicity at 10 µM was 3.13%. As for `Cc1noc2nc(C3CCN(Cc4cccnc4)CC3)cc(C(F)F)c12`, the cytotoxicity at 10 µM was -2.5%.

Regarding `O=C(NCCOCC(F)(F)F)c1ccc(-c2ccco2)[nH]c1=O`, the cytotoxicity at 10 µM was -8.5%.

With `CCc1nc(C2CCCN(C(=O)c3cccc4cn[nH]c34)C2)no1` (stereo not drawn), the cytotoxicity at 10 µM was -3.73%.

On to `Cc1ccnn1CCC(=O)N1C[C@@H]2CC[C@H]1CN(CC(=O)N(C)C)C2`, for which the cytotoxicity at 10 µM worked out at 8.42%. `CN(C)c1nccnc1C1CCN(C(=O)C2(C)CCCCN2C)CC1` (stereo not drawn): the cytotoxicity at 10 µM was 10%. Take `CCc1cc(NCCC(F)(F)F)nc(N2CCOCC2)n1`: the cytotoxicity at 10 µM was -4.65%. Then `Cc1ccc(CN2CCCC3(COCCN(Cc4c[nH]nn4)C3)C2)o1` (stereo not drawn), with -5.47%; and `CCSc1ccc(NC(=O)NC(C)c2ccncc2)cn1` (stereo not drawn), with -5.14%. `COc1ncc(CN2CCC3(CCCN(CC4CCCCC4)C3)C2)cn1` (stereo not drawn): the cytotoxicity at 10 µM is -6.8%. As for `Cc1nc(CN(C)CC(c2cccs2)N2CCOCC2)no1` (stereo not drawn), the cytotoxicity at 10 µM was -2.15%. For `Cn1cc(CC2CCN(C(=O)NCCc3cccc(O)c3)C2)cn1` (stereo not drawn) the value was 1.05%; for `Cc1cc(CN(C)C(=O)C2CCC(=O)N(CC3CCCCC3)C2)n[nH]1` (stereo not drawn), 1.85%. Take `CC(C)CNC(=O)c1ccc(NC(=O)NC(C)c2ccccn2)cc1` (stereo not drawn): the cytotoxicity at 10 µM was 5.26%. For the compound `CC(C)n1c(=O)c2ccccc2n(CCCN(C)C)c1=O`, the cytotoxicity at 10 µM was -13.2%. For `CC(=O)OCC1CCCCN1C(=O)c1ccc(Cn2ccnc2)o1` (stereo not drawn), the cytotoxicity at 10 µM was -54.5%. Then `CCS(=O)(=O)N1Cc2ccnn2CC(c2nc(C)no2)C1` (stereo not drawn), with 6.86%; and `OC1(c2cn(CC3CCN(C4CCSC4)CC3)nn2)CCCC1` (stereo not drawn), with 0.445%; and `O=C(O)c1cc2c(nc1-c1cncnc1)CCN(C1CCOC1)CC2` (stereo not drawn), with -1.61%.

Turning to `Cc1nn(C)c(C)c1CCC(=O)NCC1(C(N)=O)CCOCC1`, the cytotoxicity at 10 µM turned out to be 7.75%. Then `CC(C)N1CCc2[nH]nc(C(=O)N3CCN(C)CC3)c2C1`, with -3.75%; and `O=C1CSC(C(F)(F)F)c2c(O)nn(C3CCCCC3)c2N1` (stereo not drawn), with -45.7%; and `CN(C)[C@@H]1CCN(C(=O)c2ccsc2)[C@H]1Cc1cnn(C)c1`, with -6.18%. Turning to `CN(C)C(=O)Cn1ccc2cc(NC(=O)N3CCSCC3)ccc21`, the cytotoxicity at 10 µM was 5.25%. `Cc1cnn(CC2CCN(c3cc(C(C)C)nc4ccnn34)CC2)c1`: the cytotoxicity at 10 µM is -10.5%. For `CC(C)CC(=O)N1CC[C@H]2N(C)CC[C@@]2(C(=O)Nc2cccnc2)CC1` the value was -96.9%; for `N#CCCN(c1ccccc1)S(=O)(=O)CC1CCCCO1` (stereo not drawn), -4.69%; for `CNc1cc(C2CCCN2C(=O)CCc2ccccc2F)ccn1` (stereo not drawn), -2.01%.

Take `NC(=O)C1CCN(C(=O)NC2CCc3cc(Cl)ccc32)CC1` (stereo not drawn): the cytotoxicity at 10 µM came to 1.67%. `CC(C)N1CCc2nnc(COc3cncnc3)n2CC1`: the cytotoxicity at 10 µM amounted to 2.7%. In the case of `CC(C)[C@@H](N)C(=O)NCc1cccnc1N1CCc2ccccc2C1`, the cytotoxicity at 10 µM was found to be 11%. Consider `O=C(O)c1cc(S(=O)(=O)Nc2cccc(F)c2F)cc2c1OCCO2`, for which the cytotoxicity at 10 µM is -3.65%. Consider `Nc1nnnn1NCc1ccccc1C(F)(F)F`, for which the cytotoxicity at 10 µM was found to be 5.56%. On to `Cc1nnc2n1CCN(Cc1ncc(-c3ccccc3)o1)C2`, for which the cytotoxicity at 10 µM was -3.78%. In the case of `COCCNc1ccc(CNC(=O)C2COc3ccccc32)cc1` (stereo not drawn), the cytotoxicity at 10 µM was -13.9%. `Cn1c(C(=O)N2CCC(C(=O)N3CCCC3)CC2)c(Cl)c2ccccc21`: the cytotoxicity at 10 µM was 3.12%. For `c1ccc(CN2CCN(Cc3cscn3)CC2)cc1` the value was -2.69%; for `CCCN(CCO)C(=O)C1CCC(=O)N(Cc2ccc(Cl)cc2)C1` (stereo not drawn), 10.4%. In the case of `CC(CC(=O)NCCS(N)(=O)=O)C1CCCCC1` (stereo not drawn), the cytotoxicity at 10 µM is -9.52%.

In the case of `COc1ccc(CN2CCc3sccc3C2C)cc1CN1CCOCC1` (stereo not drawn), the cytotoxicity at 10 µM was -0.782%. Take `Cc1nn(C)c(C)c1C1CCCN1c1ncnc2[nH]ccc12` (stereo not drawn): the cytotoxicity at 10 µM is 3.45%.
